Experimental data as given in ChEMBL document CHEMBL1132699, “Synthesis and biological evaluation of 2',3'-didehydro-2',3'- dideoxy-5-fluorocytidine (D4FC) analogues: discovery of carbocyclic nucleoside triphosphates with potent inhibitory activity against HIV-1 reverse transcriptase” (J Med Chem, 1999).

Legend:
PC-3 = assay: Tested in vitro for anticancer activity against PC-3 cells; type: functional, cell-based; conditions: Homo sapiens
LNCaP = assay: Tested in vitro for anticancer activity against LNCaP cells; type: functional, cell-based; conditions: Homo sapiens
9L [1] = assay: The compound was tested in vitro for anticancer activity against 9L cells; type: functional, cell-based; conditions: Rattus norvegicus
Method in brief: (§1)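 Growth inhibition in human or rat tumour cell lines. Cells cultured with drug in 96-well plates for 5 days (LNCaP, SK-MES-1), 4 days (CEM, MCF-7, SK-MEL-28, HepG2, 9L) or 3 days (PC-3). Solvent-exposed untreated cells served as negative control. Viable, actively metabolizing cells were read by MTT assay. DMSO stocks (40 mM) were diluted in growth medium. IC50 in μM.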

SK-MEL-28 [2] = assay: Tested in vitro for anticancer activity against SK-MEL-28 cells; type: functional, cell-based; conditions: Homo sapiens
CCRF-CEM = assay: Tested in vitro for anticancer activity against CEM cells; type: functional, cell-based; conditions: Homo sapiens
Vero = assay: Tested in vitro for cytotoxicity against Vero cells; type: functional, cell-based; conditions: Chlorocebus sabaeus
[3] = Tested in vitro for cytotoxicity against PBM cells; type: functional, cell-based; conditions: Homo sapiens, PBMC
MCF7 = assay: Tested in vitro for anticancer activity against MCF-7 cells; type: functional, cell-based; conditions: Homo sapiens
[4] = system: Human immunodeficiency virus 1; assay: (§2) Tested in vitro for anti HIV-1 activity against PBM cells; type: functional, organism-based; conditions: Human immunodeficiency virus 1, PBMC
HepG2 = assay: Tested in vitro for anticancer activity against HepG2 cells; type: functional, cell-based; conditions: Homo sapiens
[5] = system: Human immunodeficiency virus 1; assay: as §2; type: functional; conditions: Human immunodeficiency virus 1, PBMC
SK-MES-1 = assay: Tested in vitro for anticancer activity against SK-MES-1 cells; type: functional, cell-based; conditions: Homo sapiens
[6] = molecular target: Human immunodeficiency virus type 1 reverse transcriptase (Human immunodeficiency virus 1) (UniProt Q72547); assay: (§3) The compound was tested for inhibitory activity against Recombinant HIV-1 reverse transcriptase
Method in brief: (§4)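 Extension assay with HIV-1 p66/51 heterodimer RT (1 unit) and r(I)n·(dC)12-18 template-primer (0.05 units/mL). Buffer: Tris-HCl pH 8.0, KCl, MgCl2, DTT, 100 μg/mL BSA, 1 μM [3H]dCTP. Incubated 1 h at 37 °C, stopped with cold 10% TCA/0.05% sodium pyrophosphate for 30 min at 4 °C. Precipitate filter-harvested and counted by beta counting. 3TC-TP served as positive control.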

[7] = molecular target: Human immunodeficiency virus type 1 reverse transcriptase (Human immunodeficiency virus 1, UniProt Q72547); assay: as §3; method in brief: as §4
9L [8] = assay: Tested in vitro for anticancer activity against 9L cells; type: functional, cell-based; conditions: Rattus norvegicus; method in brief: as §1
SK-MEL-28 [9] = assay: The compound was tested in vitro for anticancer activity against SK-MEL-28 cells; type: functional, cell-based; conditions: Homo sapiens; method in brief: as §1

SMILES | IC50 (PC-3) [µM] | IC50 (LNCaP) [µM] | IC50 (9L [1]) [nM] | IC50 (SK-MEL-28 [2]) [µM] | IC50 (CCRF-CEM) [µM] | IC50 (Vero) [µM] | IC50 [3] [µM] | IC50 (MCF7) [µM] | EC50 [4] [nM] | IC50 (HepG2) [µM] | EC90 [5] [µM] | IC50 (SK-MES-1) [µM] | IC90 [6] [µM] | IC50 [7] [nM] | IC50 (9L [8]) [nM] | IC50 (SK-MEL-28 [9]) [µM]
O=c1[nH]c(=O)n([C@@H]2C=C[C@@H](CO)O2)cc1F | > 100 | 85.8 | 2400 | 9.8 | 11.4 | 3 | 47.4 | 67.3 | 7500 | 37.1 | 23 | 10 | – | – | – | –
Nc1ccc([C@@H]2CS[C@H](OP(=O)(O)OP(=O)(O)OP(=O)(O)O)O2)c(O)n1 | – | – | – | – | – | – | – | – | – | – | – | – | 29.8 | – | – | –
Nc1ccn(C2C=CC(COP(=O)(O)OP(=O)(O)OP(=O)(O)O)C2)c(=O)n1 (racemic) | – | – | – | – | – | – | – | – | – | – | – | – | 3.4 | 380 | – | –
O=c1[nH]c(=O)n([C@@H]2C=C[C@H](CO)O2)cc1F | 83.4 | 57.2 | – | 7.45 | 12.9 | 32 | 2.3 | 15.8 | 260 | 35.4 | 3 | 4.6 | – | – | 1900 | –
O=C1NC(O)C(F)=CN1[C@H]1C=C[C@@H](CO)O1 (stereo not given in full) | 63 | 67.8 | – | 21.7 | 9.1 | 7.9 | 32.2 | 54.1 | 7900 | 59.3 | 23 | 4.2 | – | – | 1200 | –
Nc1nc(=O)n([C@H]2C=C[C@@H](CO)O2)cc1I | > 100 | > 100 | – | > 100 | 107 | > 100 | 98.3 | > 100 | > 10000 | > 100 | > 10 | > 100 | – | – | – | –
Nc1nc(=O)n(C2C=CC(CO)C2)cc1F (stereo not given) | – | – | – | – | > 100 | > 100 | > 100 | – | 8200 | – | 71 | – | – | – | – | –
O=c1[nH]cc(F)c(=O)[nH]1 [FLUOROURACIL] | > 100 | > 100 | – | 4.5 | 90.5 | 6.81 | 5 | 41 | – | 37.9 | – | 13.1 | – | – | 1000 | –
CC(=O)OC[C@@H]1C=C[C@H](n2cc(F)c(N)nc2=O)O1 | > 100 | – | – | > 100 | > 100 | > 100 | > 100 | – | 130 | > 100 | 0.4 | > 100 | – | – | – | –
Nc1nc(=O)n([C@@H]2C=C[C@@H](CO)O2)cc1F | > 100 | > 100 | – | > 100 | > 100 | > 100 | > 100 | > 100 | 20000 | > 100 | 70 | > 100 | – | – | > 100000 | –
CCCC(=O)OC[C@@H]1C=C[C@H](n2cc(F)c(N)nc2=O)O1 | > 100 | > 100 | – | > 100 | > 100 | > 100 | > 100 | > 100 | 150 | > 100 | 0.61 | > 100 | – | – | > 100000 | –
Nc1ccc([C@@H]2CS[C@H](OP(=O)(O)OP(=O)(O)OP(=O)(O)O)O2)c(=O)[nH]1 | – | – | – | – | – | – | – | – | – | – | – | – | – | 3600 | – | –
Nc1nc(=O)n(C2C=CC(COP(=O)(O)OP(=O)(O)OP(=O)(O)O)C2)cc1F (racemic) | – | – | – | – | – | – | – | – | – | – | – | – | 4 | 400 | – | –
Cc1cn([C@H]2C[C@H](N=[N+]=[N-])[C@@H](CO)O2)c(=O)[nH]c1=O [ZIDOVUDINE] | – | – | – | – | – | – | > 100 | > 10 | 2 | – | 0.02 | > 100 | – | – | – | > 10
Nc1ccn(C2C=CC(CO)C2)c(=O)n1 (stereo not given) | – | – | – | – | > 100 | > 100 | > 100 | – | 9000 | – | 59.9 | – | – | – | – | –
CCCNc1nc(=O)n([C@H]2C=C[C@@H](CO)O2)cc1F | > 100 | > 100 | – | > 100 | > 100 | > 100 | 34.7 | > 100 | > 100000 | > 100 | > 100 | > 100 | – | – | – | –
Nc1nc(=O)n([C@H]2C=C[C@@H](CO)O2)cc1Br | > 100 | > 100 | – | > 100 | 42.5 | > 100 | 91.6 | > 100 | > 10000 | > 100 | > 10 | > 100 | – | – | – | –
Nc1nc(=O)n([C@H]2C=C[C@@H](CO)O2)cc1F [DEXELVUCITABINE] | > 10 | > 100 | – | > 100 | > 100 | > 100 | > 100 | > 100 | 46 | > 100 | 0.77 | > 100 | – | – | – | –
Nc1nc(=O)n([C@H]2C=C[C@@H](COP(=O)(O)OP(=O)(O)OP(=O)(O)O)C2)cc1F (racemic) | – | – | – | – | – | – | – | – | – | – | – | – | 2.2 | 270 | – | –
CCCCC(=O)OC[C@@H]1C=C[C@H](n2cc(F)c(N)nc2=O)O1 | > 100 | > 100 | – | > 100 | 124 | > 100 | > 100 | > 100 | 56 | > 100 | 0.34 | > 100 | – | – | – | –
CC(=O)Nc1nc(=O)n([C@H]2C=C[C@@H](CO)O2)cc1F | > 100 | > 100 | – | 108 | 14.7 | 103 | > 100 | 62.9 | 1000 | > 100 | 6 | 84.6 | – | – | – | –
Nc1nc(=O)n([C@@H]2C=C[C@H](CO)O2)cc1F [ELVUCITABINE] | > 100 | 55.2 | – | > 100 | 0.46 | 9.4 | 12.9 | 82.8 | 34 | 118 | 0.16 | 99.1 | – | – | – | –
C[C@@H]1C[C@@H]([C@H](O)CC2CC(=O)NC(=O)C2)C(=O)[C@@H](C)C1 [CYCLOHEXIMIDE] | 3.5 | 1.2 | – | 1 | 0.12 | 1.2 | 2.1 | 1.5 | – | 2.5 | – | 2.7 | – | – | 200 | –
